Compound activity (PubChem)
Most compounds without a hit are left out; they make up all but 0.64% or so of the library.
TNAP inh hiacc – human TNAP enzyme inhibitors, primary screen, biochemical, luminescent, high phosphate acceptor level, uHTS; Alkaline phosphatase, tissue-nonspecific isozyme (Homo sapiens), P05186; purified TNAP, CDP-star luminescence, 1 M DEA; inhibition, % at 20 µM; 0.03% of 200,000 active; AID 1135, 2008;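 active = over 50% inhibition of tissue-nonspecific alkaline phosphatase at 20 µM in the single-dose screen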;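 also: plate controls were DMSO wells for no effect and EDTA-quenched wells as full inhibition for full effect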
Target sequence (P05186 whole entry, looked up): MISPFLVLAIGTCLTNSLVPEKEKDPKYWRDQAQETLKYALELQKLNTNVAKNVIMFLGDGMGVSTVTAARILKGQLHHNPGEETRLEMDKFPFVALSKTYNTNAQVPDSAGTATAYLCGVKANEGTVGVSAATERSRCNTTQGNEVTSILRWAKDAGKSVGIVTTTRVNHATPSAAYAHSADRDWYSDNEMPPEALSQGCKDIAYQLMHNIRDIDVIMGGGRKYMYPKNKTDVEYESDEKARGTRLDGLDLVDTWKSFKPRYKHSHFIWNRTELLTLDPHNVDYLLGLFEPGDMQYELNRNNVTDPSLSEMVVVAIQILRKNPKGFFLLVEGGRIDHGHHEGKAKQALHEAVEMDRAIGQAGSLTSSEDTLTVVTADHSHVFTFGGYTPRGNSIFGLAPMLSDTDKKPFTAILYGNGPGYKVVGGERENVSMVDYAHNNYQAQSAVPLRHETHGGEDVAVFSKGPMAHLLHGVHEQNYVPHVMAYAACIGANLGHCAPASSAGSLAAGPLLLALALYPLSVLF
PMI act – activators of human PMI, primary screen, biochemical, fluorescence intensity, near-Km mannose 6-phosphate. 0.005% of 190,000 active. activation factor at 20 µM. Mannose-6-phosphate isomerase (Homo sapiens), P34949. purified human PMI, coupled resazurin fluorescence, 20 min; hits give high values; 1 = vehicle control, 0 substrate-free wells;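 active = activation factor of 2 or more at 20 µM, relative to plate controls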
TNAP act hi DEA – TNAP activators at high phosphate acceptor level, primary screen, biochemical, luminescence, uHTS; purified TNAP, CDP-star luminescence, 1 M DEA, 30 min; hits give high values; 0 = EDTA background, 1 = DMSO-only activity; activation factor at 20 µM; 200,000 tested, under 10 active; AID 1136, 2008;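 active = activation factor at least 2 at 20 µM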
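Measured by: Luminescent substrate turnover signal | Test system: Human TNAP | Input: TNAP 1/800 final | Dosing: 20 µM single point | Schedule: 30 min, room temperature | Controls: EDTA wells as negative control, DMSO wells as positive control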
TNAP inh no acc – human TNAP enzyme inhibitors, primary screen, biochemical, luminescent, no phosphate acceptor, uHTS; inhibition, % at 20 µM; Alkaline phosphatase, tissue-nonspecific isozyme (Homo sapiens), P05186; 0.26% of 200,000 active; AID 1012, 2008; purified TNAP, CDP-star luminescence, 30 min;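 active = tissue-nonspecific alkaline phosphatase inhibition above about 50% at 20 µM in the single-dose screen, limit read from the data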;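 also: 0% = DMSO negative control and 100% = EDTA positive control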
PMI act satM6P – human PMI activators, high substrate, primary screen, biochemical, fluorescence intensity, near-saturating mannose 6-phosphate; Mannose-6-phosphate isomerase (Homo sapiens), P34949; coupled PMI enzyme assay, resazurin fluorescence, 20 min; hits give high values; 1 = untreated enzyme, 0 = substrate-free blank; activation factor at 20 µM; 0.34% of 190,000 active;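 active = activation factor of 2 or more at 20 µM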
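Material: human phosphomannose isomerase with PGI, G6PDH, diaphorase coupling enzymes. Quantity: 15 ng/mL PMI. Medium: HEPES pH 7.4 buffer with MgCl2 and Tween-20. Reagent: Near-saturating mannose-6-phosphate, 1.0 mM. Compound: 20 µM single dose. Times: enzyme reaction with compound 20 min at room temperature. Detection: resorufin fluorescence at Ex 544/Em 590 nm.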
* marks the source's active call; other numbers are inactive results.

Screening Oc1ccc(-c2nc3ccc4ccccc4c3c3c2CCC3)cc1O returned TNAP inh hiacc 21, PMI act 0.7, TNAP act hi DEA 0.8, TNAP inh no acc 50* and PMI act satM6P 1.1.
For COc1cc(/C=N/NC(=O)c2cc(-c3cccn3C)n[nH]2)cc(OC)c1OC the results were TNAP inh hiacc 9, PMI act 0.9, TNAP act hi DEA 0.9, TNAP inh no acc 91* and PMI act satM6P 0.9.
`Cc1ccc(CO/N=C/c2c(O)cc(C)oc2=O)cc1` gave TNAP inh hiacc 6, PMI act 1.1, TNAP act hi DEA 0.9, TNAP inh no acc 2 and PMI act satM6P 1.1.
`O=C(N=Nc1c(O)n(Cc2ccccc2)c2ccccc12)c1cc2ccccc2cc1O` gave TNAP inh hiacc 12, PMI act 1, TNAP act hi DEA 0.9, TNAP inh no acc 0 and PMI act satM6P 1.2.
For Cc1cccc(C(=O)NNC(=O)c2ccccc2)c1 the results were TNAP inh hiacc -7, PMI act 0.9, TNAP act hi DEA 1.1, TNAP inh no acc -14 and PMI act satM6P 1.
`COc1ccccc1-c1nc(NC(C)=O)n[nH]1` gave TNAP inh hiacc 0, PMI act 1, TNAP act hi DEA 1, TNAP inh no acc 93* and PMI act satM6P 1.
`O=S1(=O)N=C(Nc2nncs2)c2ccccc21` gave TNAP inh hiacc 9, PMI act 0.8, TNAP act hi DEA 0.9, TNAP inh no acc 61* and PMI act satM6P 1.
`CCOC(=O)C1=C(C)NC(SC)=NC1c1ccc(OC)cc1` (stereo not drawn) gave TNAP inh hiacc -2, PMI act 1.5, TNAP act hi DEA 1, TNAP inh no acc -7 and PMI act satM6P 2.3*.
`Cc1ccc(C)c2nc(N3CCCC3)c(C#N)cc12` gave TNAP inh hiacc -8, PMI act 1.1, TNAP act hi DEA 1.1, TNAP inh no acc -20 and PMI act satM6P 2*.
`CC1(C)CC(=O)C(CC(=O)Nc2cc(C(F)(F)F)ccc2Cl)C(=O)C1` gave TNAP inh hiacc 35, PMI act 1.3, TNAP act hi DEA 0.6, TNAP inh no acc 52* and PMI act satM6P 1.1.
Screening Cc1ccc(C2NCCS2)cc1 (stereo not drawn) returned TNAP inh hiacc 2, PMI act 1.5, TNAP act hi DEA 1, TNAP inh no acc 63* and PMI act satM6P 1.3.
Screening CCOC(=O)N1CCC(NC(=O)CCN2C(=O)COc3ccccc32)CC1 returned TNAP inh hiacc -5, PMI act 0.9, TNAP act hi DEA 1, TNAP inh no acc -16 and PMI act satM6P 1.
Cc1ccc(N(C(=O)CCC(=O)Nc2nccs2)C(C(=O)NC(C)(C)C)c2ccc(O)cc2)cc1 (stereo not drawn) was read as TNAP inh hiacc 1, PMI act 1, TNAP act hi DEA 1, TNAP inh no acc -3 and PMI act satM6P 1.
For CCCCCCN1CC(C(=O)OCC)C(=O)C1=O (stereo not drawn) the results were TNAP inh hiacc 2, PMI act 1, TNAP act hi DEA 1, TNAP inh no acc -13 and PMI act satM6P 1.1.
`Cc1nc(-c2ccccc2)cc(=O)[nH]1` gave TNAP inh hiacc -6, PMI act 1.1, TNAP act hi DEA 1.1, TNAP inh no acc -13 and PMI act satM6P 1.1.
Screening COc1ccc(S(=O)(=O)N2CN(Cc3ccco3)c3nc4ccccc4nc32)cc1 returned TNAP inh hiacc -3, PMI act 1.3, TNAP act hi DEA 1, TNAP inh no acc -10 and PMI act satM6P 1.7.
Screening CCOC(=O)c1[nH]c(C)c(C(=O)N(C)Cc2ccccc2)c1C returned TNAP inh hiacc -1, PMI act 1, TNAP act hi DEA 1, TNAP inh no acc -8 and PMI act satM6P 1.
CCCNCCC(c1ccco1)c1ccccc1OC (stereo not drawn) was read as TNAP inh hiacc 1, PMI act 0.9, TNAP act hi DEA 1, TNAP inh no acc -2 and PMI act satM6P 1.
Screening Nc1nc(Cl)cc(N2CCCC2)n1 returned TNAP inh hiacc -4, PMI act 0.7, TNAP act hi DEA 1, TNAP inh no acc -8 and PMI act satM6P 0.5.
O=C(Nc1cc(C(=O)N2CCOCC2)ccc1N1CCCC1)c1cccs1 was read as TNAP inh hiacc -3, PMI act 1.7, TNAP act hi DEA 1, TNAP inh no acc -11 and PMI act satM6P 2.1*.
COc1ccc(COCC(O)CN(Cc2ccccc2)C(C)C)cc1OC (stereo not drawn) was read as TNAP inh hiacc 0, PMI act 1, TNAP act hi DEA 1, TNAP inh no acc -4 and PMI act satM6P 1.
Screening Cc1cc(C)c2nc(NCCCNC(=S)NCCCN(C)C)c(C#N)cc2c1 returned TNAP inh hiacc -10, PMI act 1.1, TNAP act hi DEA 1.1, TNAP inh no acc -17 and PMI act satM6P 1.1.
`CCS(=O)(=O)n1nc(-c2ccccc2)nc1SC` gave TNAP inh hiacc -4, PMI act 1, TNAP act hi DEA 1, TNAP inh no acc 54* and PMI act satM6P 1.
Screening CN(C)c1ccc(/C=C/c2ccc3ccccc3[n+]2C)cc1 returned TNAP inh hiacc 57*, PMI act 0.7, TNAP act hi DEA 0.4, TNAP inh no acc 57* and PMI act satM6P 1.
Screening Cc1cc(C)c2nc(SC3CCOC3=O)cc(C)c2c1 (stereo not drawn) returned TNAP inh hiacc -3, PMI act 1.5, TNAP act hi DEA 1, TNAP inh no acc -7 and PMI act satM6P 2.5*.
Screening CCCSc1nc2cc(C)c(C)cc2n1CC(O)CO (stereo not drawn) returned TNAP inh hiacc -3, PMI act 1, TNAP act hi DEA 1, TNAP inh no acc -9 and PMI act satM6P 0.9.
`COC(=O)c1ccccc1NC(=O)C1CCN(S(C)(=O)=O)CC1` gave TNAP inh hiacc 1, PMI act 0.9, TNAP act hi DEA 1, TNAP inh no acc -15 and PMI act satM6P 0.9.
`Cc1ccc(NC(=O)C(C)C(=O)Nc2ccc(C)cc2)cc1` gave TNAP inh hiacc -1, PMI act 1.1, TNAP act hi DEA 1, TNAP inh no acc -3 and PMI act satM6P 1.1.
Screening O=C(NNc1cccc(Cl)c1)c1cccnc1Cl returned TNAP inh hiacc 1, PMI act 1.7, TNAP act hi DEA 1, TNAP inh no acc -6 and PMI act satM6P 2*.
